Measurements gathered from unrelated publications.
Compare with care: the assays were run in different laboratories.
FGFR2: Fibroblast growth factor receptor 2 (FGFR2, Homo sapiens, UniProt P21802)

| SMILES | target | observed | mode | technique | concentration | measurement | value |
| --- | --- | --- | --- | --- | --- | --- | --- |
| Cc1cc(NC(=O)c2cccc3cc(-c4cccc5[nH]nc(N)c45)ccc23)ccc1F | FGFR2 | enzyme activity | inhibitor | – | 0.1 µM | activity vs control | 98% |
| CC(C)(C)c1nc(-c2cccc(NS(=O)(=O)c3c(F)cccc3F)c2F)c(-c2ccnc(N)n2)s1 | FGFR2 | enzyme activity | inhibitor | radiometric | 1 µM | remaining activity | 92% |
| Cc1ccc(C(=O)Nc2ccc(CN3CCN(C)CC3)c(C(F)(F)F)c2)cc1C#Cc1cnc2cccnn12 | FGFR2 | cell-free assay | – | – | 23.5 nM | remaining signal | 32% |
| CNC(=O)c1cc(Oc2ccc(NC(=O)Nc3ccc(Cl)c(C(F)(F)F)c3)cc2)ccn1 | FGFR2 | enzyme activity | inhibitor | – | 0.3 µM | inhibition | 66% |
| C[C@@H]1CN(c2cc(-c3n[nH]c4ccc(OC5(C)CC5)cc34)ncn2)C[C@H](C)O1 | FGFR2 | cell-free assay | – | competition with immobilised ligand | 0.1 µM | remaining binding | 96% |
| O=C1NC(=O)c2cc(Nc3ccc(F)cc3)c(Nc3ccc(F)cc3)cc21 | FGFR2 | cell-free assay | – | – | 0.5 µM | remaining signal | 102% |
| CN(c1ccnc(CNc2nc(Nc3ccc4c(c3)CC(=O)N4)ncc2C(F)(F)F)n1)S(C)(=O)=O | FGFR2 | cell-free assay | – | competition with immobilised ligand | 1 µM | remaining binding | 59% |
| O=C(Nc1cnn(-c2csc(C(=O)NC3COC3)c2)c1)Nc1ccccc1Cl | FGFR2 | enzyme activity | inhibitor | – | 5 µM | remaining activity | 95.6% |
| CC(C)(O)[C@H]1CC[C@H](Nc2ccc3ncc(-c4cccc(C(F)(F)F)c4)n3n2)CC1 | FGFR2 | enzyme activity | inhibitor | – | 1 µM | remaining activity | 98.3% |
| Cc1ccc(NC(=O)c2ccc(CN3CCN(C)CC3)cc2)cc1Nc1nc(-c2cccnc2)cs1 | FGFR2 | cell-free assay | – | – | 0.5 µM | remaining signal | 100% |
| Cc1nc(C2CCN(C(=O)c3ccc(OC(F)(F)F)cc3N)CC2)c2ncc(N3CCN(C)CC3)cc2n1 | FGFR2 | cell-free assay | – | competition with immobilised ligand | 1 µM | remaining binding | 100% |
| Cc1ccc(NC(=O)c2ccc(C)c(C(F)(F)F)c2)cc1C#Cc1nn(C2CCC(O)CC2)c2ncnc(N)c12 (centres unmarked) | FGFR2 | cell-free assay | – | – | 10 µM | remaining signal | 0% |
| COc1cc2c(Nc3ccc(Br)cc3F)ncnc2cc1OCC1CCN(C)CC1 | FGFR2 | cell-free assay | – | – | 0.5 µM | remaining signal | 38.4% |
| Cc1ccc(Nc2nccc(N(C)c3ccc4c(C)n(C)nc4c3)n2)cc1S(N)(=O)=O | FGFR2 | enzyme activity | inhibitor | – | 10 µM | inhibition | 99% |
| Cc1cnc(NC2CCOCC2)nc1-n1cnc(C(=O)NC(CN)c2cc(F)cc(Cl)c2)c1 (centres unmarked) | Fibroblast growth factor receptor 2 (FGFR2, Homo sapiens, UniProt P21802, N549H) | enzyme activity | inhibitor | radiometric | 1 µM | remaining activity | 99% |
| CCN(CC)CCNC(=O)c1c(C)[nH]c(/C=C2\C(=O)Nc3ccc(F)cc32)c1C | FGFR2 | enzyme activity | inhibitor | – | 0.3 µM | inhibition | 36% |
| Cc1noc([C@H]2C[C@@H](c3ccc(C(F)(F)F)cc3)CN(C(=O)N3CCS(=O)(=O)C3)C2)n1 | FGFR2 | cell-free assay | – | competition with immobilised ligand | 1 µM | remaining binding | 85% |
| O=C1Nc2ccc(Cl)cc2C1=Cc1cc(Cl)c(O)c(Cl)c1 | FGFR2 | cell-free assay | – | – | 0.5 µM | remaining signal | 92% |
| CO[C@@H](C)c1c(Nc2ccc([C@H](N(C)C(=O)C3CCS(=O)(=O)CC3)C(F)(F)F)cc2)cnc2cc(Cl)nn12 | FGFR2 | cell-free assay | – | competition with immobilised ligand | 1 µM | remaining binding | 91% |
| CN(C)C1CCN(CC#Cc2nn(C3CCCC3)c3nc(NCc4ccccc4)ncc23)C1 (centres unmarked) | FGFR2 | enzyme activity | inhibitor | FRET | 0.1 µM | inhibition | 0% |
| C[C@H](c1ccnc(Nc2nc3ccc(-c4cc(N(C)C)ncn4)cc3[nH]2)c1)N1CCN(C(=O)CC(F)(F)F)CC1 | FGFR2 | cell-free assay | – | competition with immobilised ligand | 0.1 µM | remaining binding | 100% |
| CCCOc1ccc(OC)c(F)c1C(=O)c1ccc(C(=O)N[C@@H]2CNC[C@H]2NC(=O)c2ccc3[nH]ncc3c2)cc1 | FGFR2 | enzyme activity | inhibitor | – | 10 µM | remaining activity | 70% |
| CNCc1ccccc1-c1csc([C@H](C)Nc2nc(C)nc3cc(OC)c(OC)cc23)c1 | FGFR2 | cell-free assay | – | competition with immobilised ligand | 1 µM | remaining binding | 94% |
| CCN(CC)c1ccc(C2=NNC(=O)CC2C)cc1[N+](=O)[O-] (centres unmarked) | FGFR2 | enzyme activity | inhibitor | – | 10 µM | remaining activity | 115% |
| CS(=O)(=O)CCNCc1ccc(-c2ccc3ncnc(Nc4ccc(OCc5cccc(F)c5)c(Cl)c4)c3c2)o1 | FGFR2 | cell-free assay | – | – | 0.5 µM | remaining signal | 96.4% |
| CCc1ccccc1C(=O)Nc1n[nH]c2c(C)c(F)c(C3C(C#N)=C(C)N(C)C(C)=C3C#N)cc12 | FGFR2 | cell-free assay | – | competition with immobilised ligand | 1 µM | remaining binding | 83% |
